PMC4334733 (International journal of toxicology, 2015)
“And” between values parts separate entries of the source, which are not always exact repeats. Equal entries are not always repeated. “Also recorded” adds a separate entry of the source. Structures can show the parent of a compound that is named as a salt.

Columns and labels:
[1] = system: rats; details: oral 100 mg/kg TDF for 8 weeks; cited from earlier work
[2] = system: kidney gene expression; assay: Toxicogenomics: microarray gene expression analysis of kidney; format: in vivo, mouse
[3] = system: Wistar rats; details: 600 mg/kg TDF for 5 weeks; cited from earlier work
[4] = system: Female BALB/c mice; assay: 13-week daily oral toxicity study of TDF; format: in vivo, mouse; details: for Clinical Chemistry, Day 29 and Day 92: CHO cholesterol, TRI triglycerides
[5] = system: liver gene expression; assay: Toxicogenomics: microarray gene expression analysis of liver; format: in vivo, mouse; details: 1000 mg/kg TDF for 91 days vs vehicle
Outline: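 Female BALB/c mice received 1000 mg/kg by daily oral gavage for 91 days, or vehicle (50 mM trisodium citrate dihydrate), n=7 per group. They were killed on Day 92, 24 hr after the last dose. Total RNA from a 20–50 mg left liver lobe section was hybridized to Mouse Gene 1.0 ST arrays. Fold change versus vehicle was tested by t-test with Benjamini-Hochberg correction.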

[6] = format: in vivo, mouse
Outline: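 Female BALB/c mice were gavaged daily (10 ml/kg) at 50, 500 or 1000 mg/kg; the vehicle was 50 mM trisodium citrate dihydrate. Tenofovir was quantified against 2.5–2000 ng/ml plasma standards using peak area ratio to indinavir and 1/y-weighted linear regression. Noncompartmental Cmax, Tmax and AUClast were derived.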

[7] = kidney, 1000 mg/kg TDF for 91 days vs vehicle, regulation Down, p<0.05, N=7
[8] = kidney, 1000 mg/kg TDF for 91 days vs vehicle, regulation Up, p<0.05, N=7

CC(C)OC(=O)OCOP(=O)(CO[C@H](C)Cn1cnc2c(N)ncnc21)OCOC(=O)OC(C)C [TDF, Tenofovir disoproxil fumarate]
Renal toxicity [1]: induced renal toxicity | Fold change of gene expression in the kidney (all changes) ([2]; 1000 mg/kg TDF vs vehicle, Day 92): less than 2 fold | Fold Change, Cyp4b1 [2, 7]: 1.60 fold | Fold Change, Polr3e [2, 7]: 1.87 fold | Fold Change, Gm10804 (predicted gene 10804) [2, 8]: 1.65 fold | Fold Change, Rorc (RAR-related orphan receptor gamma) [2, 8]: 1.77 fold | Nephrotoxicity [3]: nephrotoxicity was observed | Survival ([4]; TDF 0, 50, 500 or 1000 mg/kg po daily for 1, 28 or 91 days): All animals survived until their scheduled sacrifice | Clinical Observations: Gasping (incidence) ([4]; TDF 50 mg/kg po daily): 0 | Clinical Observations: Hunched Posture (incidence) ([4]; TDF 50 mg/kg po daily): 0 | Clinical Observations: Hypoactivity (incidence) ([4]; TDF 50 mg/kg po daily): 0 | Clinical Observations: Ruffled Fur (incidence) ([4]; TDF 50 mg/kg po daily): 9 out of 35 and 9 of 35 | Mortality ([4]; TDF 50 mg/kg po daily): 0 | Clinical Chemistry, Day 29 and Day 92 ([4]; TDF 50 mg/kg po daily): ^↓(CHO, TRI) | Clinical Observations: Gasping (incidence) ([4]; TDF 500 mg/kg po daily): 0 | Clinical Observations: Hunched Posture (incidence) ([4]; TDF 500 mg/kg po daily): 0 | Clinical Observations: Hypoactivity (incidence) ([4]; TDF 500 mg/kg po daily): 0 | Clinical Observations: Ruffled Fur (incidence) ([4]; TDF 500 mg/kg po daily): 9 out of 35 and 9 of 35 | Mortality ([4]; TDF 500 mg/kg po daily): 0 | Clinical Chemistry, Day 29 and Day 92 ([4]; TDF 500 mg/kg po daily): ^↓(CHO, TRI) | Clinical Observations: Gasping (incidence) ([4]; TDF 1000 mg/kg po daily): two mice and 2 of 35 | Clinical Observations: Hunched Posture (incidence) ([4]; TDF 1000 mg/kg po daily): one mouse and 1 of 35 | Clinical Observations: Hypoactivity (incidence) ([4]; TDF 1000 mg/kg po daily): two mice and 2 of 35 | Clinical Observations: Ruffled Fur (incidence) ([4]; TDF 1000 mg/kg po daily): 31 out of 35 and 31 of 35 | Histopathology: Liver (Days 29 and 92) ([4]; TDF 1000 mg/kg po daily): Minimal/Mild Cytomegaly | Mortality ([4]; TDF 1000 mg/kg po daily): 0 | Body Weight ([4]; TDF 1000 mg/kg po daily, vs control): significantly lower mean body weights; also recorded: ^↓(Days 36 and 43) | Clinical Chemistry, Day 29 and Day 92 ([4]; TDF 1000 mg/kg po daily): ^↓(CHO, TRI) | Liver cytomegaly after 4-week recovery ([4]; TDF 1000 mg/kg, Day 119 necropsy): not present; also recorded: not observed | Decreases in cholesterol (CHO) and triglyceride (TRI) levels ([4]; TDF 1000 mg/kg, study Days 29 and 92): 30–48% | Liver cytomegaly, minimal or mild (incidence) ([4]; TDF 1000 mg/kg/day for 28 days, necropsy Day 29): 7 of 10 | Liver cytomegaly, minimal or mild (incidence) ([4]; TDF 1000 mg/kg/day for 91 days, necropsy Day 92): 6 of 15 | Histopathologic changes in the kidneys ([4]; any dose group): No histopathologic changes | Fold Change, Cml3 (camello-like 3) ([5]; down expressed, p<0.05, N=7): 2.08 fold | Fold Change, Gm4952 ([5]; down expressed, p<0.05, N=7): 2.15 fold | Fold Change, Gm15401 ([5]; down expressed, p<0.05, N=7): 2.44 fold | Fold Change, Rgs16 ([5]; down expressed, p<0.05, N=7): 2.86 fold | Fold Change, Serpinb1a ([5]; down expressed, p<0.05, N=7): 2.70 fold | Fold Change, Gria3 ([5]; upward expressed, p<0.05, N=7): 3.34 fold | Fold Change, Phlda3 ([5]; upward expressed, p<0.05, N=7): 2.41 fold | Fold Change, Rdh11 ([5]; upward expressed, p<0.05, N=7): 2.09 fold | Fold Change, Snord116 ([5]; upward expressed, p<0.05, N=7): 2.15 fold | Fold Change, Sult1e1 ([5]; upward expressed, p<0.05, N=7): 4.39 fold | Fold Change, Cdkn1a (cyclin-dependent kinase inhibitor 1A, P21) ([5]; upward expressed, p<0.05, N=7, 1000 mg/kg): 3.7 fold and 3.70 fold

C[C@H](Cn1cnc2c(N)ncnc21)OCP(=O)(O)O [Tenofovir]
Mouse AUC plasma level of tenofovir relative to healthy volunteers ([6]; after 1000 mg/kg dose, human value ref 29): approximately eight | Accumulation between dosing Days 1 and 91 (Cmax or AUC) ([6]; plasma tenofovir, oral TDF 50-1000 mg/kg daily): no evidence of accumulation | Liver cytomegaly ([4]; 50 or 500 mg/kg/day): not present
